Assay outcomes (PubChem BioAssay)
SIRT5 inh – inhibitors of human sirtuin-5 desuccinylase | inhibition, % at 15 µM | Q9NXA8 | Purified SirT5, succinyl-peptide AMC, trypsin-coupled fluorescence | 1.1% of 330,000 active; in the data active means inhibition above about 15%
Target sequence (Q9NXA8 whole entry, looked up): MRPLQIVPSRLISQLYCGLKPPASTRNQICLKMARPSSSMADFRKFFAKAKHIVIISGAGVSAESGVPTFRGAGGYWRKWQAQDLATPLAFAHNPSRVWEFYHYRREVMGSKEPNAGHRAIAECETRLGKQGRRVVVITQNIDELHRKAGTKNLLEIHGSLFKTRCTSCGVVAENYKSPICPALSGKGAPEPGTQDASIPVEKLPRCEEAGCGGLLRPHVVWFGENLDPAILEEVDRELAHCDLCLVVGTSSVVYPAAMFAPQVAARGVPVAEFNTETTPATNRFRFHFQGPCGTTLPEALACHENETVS
UCH37 inh – inhibitors of human deubiquitinating enzyme UCH37; purified proteasome/UCH37, Ub-AMC cleavage fluorescence; inhibition, % (test concentration not listed); 0.33% of 330,000 active; AID 588478;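 active means mean inhibition over replicate wells above about 20%, limit read from the data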;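 further: 0% = compound-free wells with enzyme and 100% = wells lacking proteasome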
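Assay system: Proteasome-bound UCH37. Buffer or medium: pH 7.4 Tris-HCl (50 mM) with ovalbumin, ATP-MgCl2, DTT. Incubation: 30 min preincubation with enzyme, 25 min cleavage at room temperature. Measured by: fluorescence, ex 355 nm, em 460 nm. Read-out basis: percent inhibition. Control set: wells without proteasome as full block, compound-free enzyme plus substrate as uninhibited.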
NSD2 inh – blocks human histone methyltransferase NSD2. O96028. NSD2 peptide methylation, AlphaScreen, 120 min. inhibition, % at 12.5 µM. 0.54% of 310,000 active. AID 743445; in the data active means inhibition above about 50%
FGF22 binding – binders of recombinant human FGF22 by thermal shift. 1.5% of 340,000 active. activity (Tm shift, normalised), % at 9.99 µM. Q9HCT0. SYPRO orange fluorescence; percent of sucrose octasulfate shift, DMSO zero;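 active means mean Tm shift, scaled 0 neutral to 100 positive control, at about 1.3% or above, every replicate too, limit read from the data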
Casp6 inh – caspase-6 (human) enzyme inhibition | AID 686996 | 0.53% of 350,000 active | inhibition, % at 12.5 µM | purified caspase-6, Z-VEID-R110 cleavage fluorescence;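 active means mean inhibition across replicates at least about 35%, with every replicate also reaching that limit, limit read from the data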;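 further: 0% = median of neutral control wells and 100% = no fluorescence left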
* marks the source's active call; other numbers are inactive results; / = not tested or not shown. A selection: hits, their analogues and other compounds. The true share with any hit is near 2.6%.

SMILES | SIRT5 inh | UCH37 inh | NSD2 inh | FGF22 binding | Casp6 inh
C[C@@H]1CN([C@H](C)CO)C(=O)c2cc(C#CC3(O)CCCC3)cnc2O[C@@H]1CN(C)C | -1 | / | / | 0 | -1
COc1ccc(S(=O)(=O)N(C)C[C@H]2OCCCC[C@@H](C)Oc3ccc(NS(=O)(=O)c4cccs4)cc3C(=O)N([C@H](C)CO)C[C@H]2C)cc1 | 2 | / | / | 0 | 1
C[C@@H]1CN([C@@H](C)CO)S(=O)(=O)c2ccc(C#Cc3ccccn3)cc2O[C@@H]1CN(C)Cc1cccc(F)c1 | 20* | / | / | 0 | 0
O=C(O)c1cc(N2N=C(C(F)(F)F)/C(=C/C=C/c3ccco3)C2=O)ccc1Cl | 63* | 21* | / | / | 95*
O=C1CCCc2c1cc(C(=O)Nc1ccc(Br)cn1)c(=O)n2-c1ccccc1 | / | 4 | -1 | / | /
CN(C)c1ccc(/C=C/c2cc[n+](C)cc2)cc1 | / | 17 | 18 | / | /
O=C(Nc1cccc(-c2ccccc2)c1)N1CCN(C(=O)Nc2cccc(-c3ccccc3)c2)CC1 | -3 | 1 | 1 | 0 | 39*
COc1ccc(N(C(=O)c2snc(C(N)=O)c2N)C(C(=O)NC2CCCCC2)c2ccc(C)o2)c(OC)c1 (configuration not stated) | 0 | -4 | 0 | 0 | 0
O=C(c1ccc(Br)c([N+](=O)[O-])c1)N1CCN(Cc2ccccc2)CC1 | 3 | 4 | 2 | 0 | 15
O=C(c1cccc([N+](=O)[O-])c1)c1cc2ccccc2o1 | 32* | 2 | 1 | 0 | -3
COc1ccc(-c2nn(-c3ccccc3)cc2N)cc1 | -1 | -139 | 63* | 44* | -4
O=C(O)CN1CCNCCN(CC(=O)O)CCNCC1 | / | / | 5 | 43* | -12
OCCN1CCN(CC#CCn2c3ccccc3c3ccccc32)CC1 | / | 23* | 3 | / | /
CC1CN(S(=O)(=O)c2ccc(C(=O)Nc3nc(-c4cc5ccccc5o4)cs3)cc2)CC(C)O1 (configuration not stated) | -2 | -94 | 2 | 44* | -2
C[C@H](CO)N1C[C@H](C)[C@H](CN(C)S(=O)(=O)c2ccc(Cl)cc2)Oc2ccc(NC(=O)Nc3ccc(F)cc3)cc2C1=O | 15* | / | / | 0 | -1
CCc1cc(C(=O)O)c(NC(=O)/C=C/c2ccc(OC)cc2)s1 | 2 | 19 | 0 | 0 | 2
CCOc1ccccc1OCC(=O)NCCc1ccc(S(N)(=O)=O)cc1 | -1 | -1 | -4 | 43* | -1
CCN(CC)CCCN(Cc1cc2cc3c(cc2[nH]c1=O)OCO3)C(=O)Nc1ccccc1OC | / | -11 | 8 | / | /
O=C(Nc1cccc2c(=O)[nH][nH]c(=O)c12)c1ccc([N+](=O)[O-])cc1 | / | / | 4 | 1 | 42*
O=C1NC(c2ccc(-c3ccccc3[N+](=O)[O-])o2)C(C(=O)c2ccccc2)C(O)(C(F)(F)F)N1 (configuration not stated) | -5 | -1 | 10 | 43* | 5
CC(C)(C)OC(=O)NCCCC[C@H](NC(=O)[C@H](Cc1c[nH]c2ccccc12)NC(=O)OCc1ccccc1)C(=O)O | -4 | 1 | 12 | 0 | 39*
C[C@H](CO)N1C[C@H](C)[C@@H](CN(C)C(=O)Nc2ccc(C(F)(F)F)cc2)Oc2ccc(NC(=O)CCC(F)(F)F)cc2CC1=O | / | / | / | 0 | /
C[C@@H]1CCCCO[C@@H](CN(C)S(=O)(=O)c2ccccc2)[C@@H](C)CN([C@@H](C)CO)C(=O)c2cc(NC(=O)C3CCCCC3)ccc2O1 | 4 | / | / | / | 0
O=C(O)C/C(=C\c1ccc(N2CCOCC2)c([N+](=O)[O-])c1)c1nc2ccccc2s1 | -7 | 17 | 9 | 0 | -5
Cc1cccc(C)c1OCC(O)CNC(C)(C)C (configuration not stated) | / | 0 | 17 | / | /
SMILES | SIRT5 inh | UCH37 inh | NSD2 inh | FGF22 binding | Casp6 inh
CCOc1ccc(Cc2c(C)[nH]c3ccc(C(=O)O)cc3c2=S)cc1 | 29* | 4 | 32 | 0 | 17
O=C(Nc1ccc(Br)cn1)C1CCCN1S(=O)(=O)c1ccccc1 (configuration not stated) | / | 30* | 20 | / | /
O=c1cnnc(N/N=C/C2CC=CCC2)[nH]1 (configuration not stated) | 0 | / | -2 | 44* | 0
CCCC#Cc1ccc2c(c1)O[C@H](CN(C)S(=O)(=O)c1cccc(F)c1)[C@@H](C)CN([C@@H](C)CO)S2(=O)=O | -1 | / | / | -1 | -1
C1=CCN(c2nc(N3CCOCC3)nc(N3CCCc4ccccc43)n2)CC1 | / | / | -1 | 44* | -1
COc1ccc(NC(=O)Nc2ccc3c(c2)C(=O)N([C@@H](C)CO)C[C@H](C)[C@@H](CN(C)Cc2ccc(Cl)c(Cl)c2)OCCCC[C@H](C)O3)cc1 | 6 | / | / | 0 | -2
